This note sets out measurements from ChEMBL document CHEMBL4339193, “Phenotypic Screening-Based Identification of 3,4-Disubstituted Piperidine Derivatives as Macrophage M2 Polarization Modulators: An Opportunity for Treating Multiple Sclerosis” (J Med Chem, 2019).

The target in series [1] is T1, Signal transducer and transcription activator 6 (Mus musculus) (UniProt P52633).
T1 sequence (whole entry): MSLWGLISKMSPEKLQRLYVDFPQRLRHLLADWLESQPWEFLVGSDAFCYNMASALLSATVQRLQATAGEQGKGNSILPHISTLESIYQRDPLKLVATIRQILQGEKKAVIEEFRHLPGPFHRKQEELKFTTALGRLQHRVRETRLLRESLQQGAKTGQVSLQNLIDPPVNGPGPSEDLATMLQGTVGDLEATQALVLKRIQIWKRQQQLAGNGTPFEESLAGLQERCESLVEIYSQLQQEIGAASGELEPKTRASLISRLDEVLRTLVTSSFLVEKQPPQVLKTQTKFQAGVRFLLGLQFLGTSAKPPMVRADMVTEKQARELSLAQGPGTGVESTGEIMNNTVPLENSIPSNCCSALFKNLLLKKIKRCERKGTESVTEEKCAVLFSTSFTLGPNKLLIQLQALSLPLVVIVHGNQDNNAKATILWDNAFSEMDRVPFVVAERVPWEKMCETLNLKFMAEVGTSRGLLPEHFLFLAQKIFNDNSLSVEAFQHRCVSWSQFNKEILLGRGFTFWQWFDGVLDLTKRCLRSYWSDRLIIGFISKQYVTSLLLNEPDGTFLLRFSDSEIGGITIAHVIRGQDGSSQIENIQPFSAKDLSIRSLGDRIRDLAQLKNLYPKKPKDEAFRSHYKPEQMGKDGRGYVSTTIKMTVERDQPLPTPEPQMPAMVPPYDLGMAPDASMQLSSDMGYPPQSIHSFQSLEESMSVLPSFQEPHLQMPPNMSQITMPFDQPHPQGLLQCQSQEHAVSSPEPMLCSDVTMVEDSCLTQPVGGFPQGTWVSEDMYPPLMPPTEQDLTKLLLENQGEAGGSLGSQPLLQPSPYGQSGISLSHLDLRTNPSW
The series is described as follows: Stimulation of STAT6 phosphorylation at […] residue in mouse RAW264.7 cells at 300 nM measured after 4 to 24 hrs by Western blot analysis. In kind it is cell-based. The method in brief: (§1)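 Cell lysates separated by SDS-PAGE, transferred to PVDF and probed for Akt, p-Akt(308), p-Akt(473), Stat3, p-Stat3(Y705), Stat6 and p-Stat6; ECL detection, GAPDH as loading control.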

Series [2] concerns the target RAC-alpha serine/threonine-protein kinase (Mus musculus) (UniProt P31750). The series is described as follows: Stimulation of AKT phosphorylation at 308 residue in mouse RAW264.7 cells at 300 nM measured after 4 to 24 hrs by Western blot analysis. In kind it is cell-based. A digest of the protocol:
as §1

For series [3], the system named is Mus musculus. The series is described as follows: Antiinflammatory activity in C57BL/6J mouse model of MOG (35 to 55 residues)/pertussis toxin/complete Freund's adjuvant-induced experimental allergic encephalomyelitis assessed as effect on Treg cell population in draining lymph nodes by measuring change in CD4 level at 200 mg/kg, ig administered daily starting from 7 days post-immunization measured after 13 to 19 days post-immunization by flow cytometry analysis. In kind it is functional, organism-based. A digest of the protocol: (§2)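 MOG35-55/CFA EAE mice were dosed daily in saline from day 7 and sampled between days 13 and 19. Spleens and dLNs were mechanically dissociated to single cells. CNS cells came from collagenase IV digestion and a 70%/30% Percoll gradient. Cells were surface-stained with fluorochrome antibodies, including CD4, CD11b, CD11c and MHC-II, and analysed by flow cytometry.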

Series [4] relates to BMDM. The series is described as follows: Modulation of M2 polarization in C57BL/6J mouse BMDM cells assessed as up regulation of Arg1 mRNA expression at 300 nM measured after 24 hrs by qRT-PCR analysis. In kind it is functional, cell-based. A digest of the protocol:
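BMDMs treated 24 h with 300 nM compound at 37 °C, 5% CO2. Trizol RNA extraction, then qRT-PCR for Arg1, Mrc1 and Fizz1 mRNA. Mean ± SEM.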

In series [5] the test system is BMDM. Briefly: Antiinflammatory activity in LPS-induced C57BL/6J mouse BMDM cells assessed as suppression of M1 macrophage-stimulated CD4 positive T-cell proliferation at 300 nM preincubated for 48 hrs followed by CD4 positive T-cell addition and measured after 72 hrs by CFSE dye based FACS analysis. In kind it is functional. The method in brief:
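BMDMs given 300 nM compound with 50 ng/ml LPS for 48 h on day 5 of differentiation; drug removed day 7. Cells then cocultured 1:1 with CFSE-labelled negatively selected naïve CD4+ T cells plus 500 ng/ml anti-CD3 and 500 ng/ml anti-CD28. T-cell proliferation (CFSE MFI, % proliferated) read by flow cytometry after 72 h. Mean ± SEM, at least three independent experiments.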

Series [6] concerns Mus musculus. The series is described as follows: Inhibition of M1 polarization in C57BL/6J mouse model of MOG (35 to 55 residues)/pertussis toxin/complete Freund's adjuvant-induced experimental allergic encephalomyelitis assessed as CD86 level in draining lymph nodes at 200 mg/kg, ig administered daily starting from 7 days post-immunization measured after 13 to 19 days post-immunization by flow cytometry analysis (reference value: 18.4%). In kind it is functional. Also noted: scale not given: the % may be the effect or the level left. A digest of the protocol:
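MOG35-55/CFA EAE mice were dosed daily in saline from day 7 and sampled between days 13 and 19. Cells came from spleen and dLN by mechanical dissociation and from CNS by collagenase IV/Percoll. They were stained for F4/80 with CD206 (M2) or CD86 (M1), and each was read by flow cytometry as a percentage of total F4/80+ macrophages.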

Series [7] deals with Mus musculus. Briefly: Antiinflammatory activity in C57BL/6J mouse model of MOG (35 to 55 residues)/pertussis toxin/complete Freund's adjuvant-induced experimental allergic encephalomyelitis assessed as effect on Treg cell population in spleen by measuring change in CD4 level at 200 mg/kg, ig administered daily starting from 7 days post-immunization measured after 13 to 19 days post-immunization by flow cytometry analysis. In kind it is functional, organism-based. A digest of the protocol:
as §2

The test system of a further series is RAW264.7. The series is described as follows: Inhibition of LPS-induced M1 polarization in mouse RAW264.7 cells assessed as down regulation of Mcp1 mRNA expression at 300 nM measured after 24 hrs by qRT-PCR analysis relative to control. In kind it is functional, cell-based. The method in brief:
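RAW264.7 cells pre-treated with LPS (50 ng/ml) for 24 h, then given 300 nM compound for 24 h. Mcp1 mRNA quantified by qRT-PCR relative to control. Mean ± SEM.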

A short description of series [8]: AUC (0 to t) in Sprague-Dawley rat at 50 mg/kg, po administered as single dose via gavage by LC/MS analysis. The conditions noted are these: in vivo. In kind it is ADME, organism-based. A digest of the protocol:
(§3)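 Single dose in rats; venous blood (100 µL) drawn at 0, 0.5, 1, 2, 4, 8 and 12 h, plasma separated by centrifugation and held at -20 °C. Compound measured by LC/MS; Cmax, Tmax, t1/2 and AUC derived from the concentration–time data.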

The nature of series [9]: Half life in Sprague-Dawley rat at 50 mg/kg, po administered as single dose via gavage by LC/MS analysis. The conditions noted are these: in vivo. In kind it is ADME, organism-based. The method in brief: as §3
Series [10] deals with BMDM. Briefly: Modulation of M2 polarization in C57BL/6J mouse BMDM cells assessed as up regulation of Arg1 expression at 300 nM measured after 4 to 24 hrs by Western blot analysis. In kind it is functional, cell-based. The method in brief: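 BMDMs lysed in pH 7.6 buffer with 1% Triton X-100, phosphatase inhibitor and 1 mM PMSF. Proteins separated by SDS-PAGE, blotted to PVDF and probed with anti-Arg-1, anti-Ym1 or anti-TNF-α, then ECL detection; GAPDH as loading control.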

Calls of active or inactive are those of the source. The calls are words filed in the database; no cut-off is given here.

Chain of RAC-alpha serine/threonine-protein kinase (Mus musculus) (P31750 whole entry): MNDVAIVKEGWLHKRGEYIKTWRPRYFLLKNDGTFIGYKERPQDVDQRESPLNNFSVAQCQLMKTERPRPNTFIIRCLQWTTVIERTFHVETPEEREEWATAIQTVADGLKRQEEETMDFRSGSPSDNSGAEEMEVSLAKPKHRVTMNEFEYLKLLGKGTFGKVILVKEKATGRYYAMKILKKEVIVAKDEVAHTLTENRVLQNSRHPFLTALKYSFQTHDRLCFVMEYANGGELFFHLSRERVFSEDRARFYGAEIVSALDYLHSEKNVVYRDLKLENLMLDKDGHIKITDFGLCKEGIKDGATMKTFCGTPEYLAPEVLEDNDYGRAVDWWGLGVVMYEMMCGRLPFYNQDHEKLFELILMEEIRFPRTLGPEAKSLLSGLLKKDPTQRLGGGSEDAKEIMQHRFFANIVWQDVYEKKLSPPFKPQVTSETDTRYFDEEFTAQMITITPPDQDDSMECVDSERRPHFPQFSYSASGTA

For the compound `Cl.Cn1ncc(Cl)c1-c1ccc(C(=O)N[C@@H]2CNCC[C@H]2c2cccc(F)c2)cc1`, the outcome (in series [1]; in the series with Mus musculus [3]; in the series with Mus musculus [7]) was inactive. The result (in series [2]; in the series with BMDM [4]; with BMDM [5]; with BMDM [10]) was Active. In addition, the Activity with Mus musculus [6] is reported as 11.5%. Moreover, in the series with RAW264.7, the inhibition entry was “Active”. Besides, in series [8], the AUC(0-t) came to 4670 ng·h/mL. Also, in [9], the half-life is 7.77 h.
